{"data": "Experimental data from different studies", "target": "G protein-coupled receptor kinase 6 (GRK6, Homo sapiens, UniProt P43250)", "note": "Compare with care: the assays were run in different laboratories."}
{"Compound": "O=C1NC(=O)c2cc(Nc3ccc(F)cc3)c(Nc3ccc(F)cc3)cc21", "read-out": "cell-free assay", "tested at": "0.5 µM", "endpoint": "remaining signal", "result": "98.7%"}
{"Compound": "CC(C)(C)c1nc2c(s1)c1nc(N)ncc1c1ccc(NS(=O)(=O)c3c(F)cccc3F)c(F)c12", "read-out": "enzyme activity", "mode": "inhibitor", "technique": "radiometric", "tested at": "1 µM", "endpoint": "remaining activity", "result": "76%"}
{"Compound": "CC(C)(O)[C@H]1CC[C@H](Nc2ccc3ncc(-c4cccc(C(F)(F)F)c4)n3n2)CC1", "read-out": "enzyme activity", "mode": "inhibitor", "tested at": "1 µM", "endpoint": "remaining activity", "result": "90.6%"}
{"Compound": "CNC(=O)c1cc(Oc2ccc(NC(=O)Nc3ccc(Cl)c(C(F)(F)F)c3)cc2)ccn1", "read-out": "enzyme activity", "mode": "inhibitor", "tested at": "0.3 µM", "endpoint": "inhibition", "result": "2%"}
{"Compound": "CCN(CC)c1ccc(C2=NNC(=O)CC2C)cc1[N+](=O)[O-] (stereo not drawn)", "read-out": "enzyme activity", "mode": "inhibitor", "tested at": "10 µM", "endpoint": "remaining activity", "result": "105%"}
{"Compound": "N#CCCc1ccc2c(c1)-c1[nH]c3ccc([N+](=O)[O-])cc3c1CC(=O)N2", "read-out": "cell-free assay", "tested at": "0.5 µM", "endpoint": "remaining signal", "result": "91.5%"}
{"Compound": "CCCOc1ccc(OC)c(F)c1C(=O)c1ccc(C(=O)N[C@@H]2CNC[C@H]2NC(=O)c2ccc3[nH]ncc3c2)cc1", "read-out": "enzyme activity", "mode": "inhibitor", "tested at": "10 µM", "endpoint": "remaining activity", "result": "104%"}
{"Compound": "Cc1ccc(Nc2nccc(N(C)c3ccc4c(C)n(C)nc4c3)n2)cc1S(N)(=O)=O", "read-out": "enzyme activity", "mode": "inhibitor", "tested at": "10 µM", "endpoint": "inhibition", "result": "2%"}
{"Compound": "Cc1sc(C(=O)NC2COC2)cc1-n1cc(NC(=O)Nc2c(F)cccc2Cl)cn1", "read-out": "enzyme activity", "mode": "inhibitor", "tested at": "10 µM", "endpoint": "remaining activity", "result": "91.5%"}
{"Compound": "CCN(CC)CCNC(=O)c1c(C)[nH]c(/C=C2\\C(=O)Nc3ccc(F)cc32)c1C", "read-out": "enzyme activity", "mode": "inhibitor", "tested at": "10 µM", "endpoint": "inhibition", "result": "73%"}
{"Compound": "Cc1cc(NC(=O)c2cccc3cc(-c4cccc5[nH]nc(N)c45)ccc23)ccc1F", "read-out": "enzyme activity", "mode": "inhibitor", "tested at": "0.1 µM", "endpoint": "activity vs control", "result": "93%"}
{"Compound": "COc1cc2ncnc(Nc3ccc(Oc4ccccc4)c(C)c3C)c2cc1OC", "read-out": "enzyme activity", "mode": "inhibitor", "tested at": "1 µM", "endpoint": "inhibition", "result": "-2%"}
